Laboratory results from ChEMBL document CHEMBL2407090, “Design, synthesis, and optimization of novel epoxide incorporating peptidomimetics as selective calpain inhibitors” (J Med Chem, 2013).

Experiments:
[1] = target: T1, Calpain-1 catalytic subunit (Homo sapiens, UniProt P07384); experiment: Inhibition of human erythrocyte full length Cal1 using (DABCYL)TPLK-SPPSPR-(EDANS) as substrate after 20 min by FRET assay
T1 sequence (P07384 whole entry): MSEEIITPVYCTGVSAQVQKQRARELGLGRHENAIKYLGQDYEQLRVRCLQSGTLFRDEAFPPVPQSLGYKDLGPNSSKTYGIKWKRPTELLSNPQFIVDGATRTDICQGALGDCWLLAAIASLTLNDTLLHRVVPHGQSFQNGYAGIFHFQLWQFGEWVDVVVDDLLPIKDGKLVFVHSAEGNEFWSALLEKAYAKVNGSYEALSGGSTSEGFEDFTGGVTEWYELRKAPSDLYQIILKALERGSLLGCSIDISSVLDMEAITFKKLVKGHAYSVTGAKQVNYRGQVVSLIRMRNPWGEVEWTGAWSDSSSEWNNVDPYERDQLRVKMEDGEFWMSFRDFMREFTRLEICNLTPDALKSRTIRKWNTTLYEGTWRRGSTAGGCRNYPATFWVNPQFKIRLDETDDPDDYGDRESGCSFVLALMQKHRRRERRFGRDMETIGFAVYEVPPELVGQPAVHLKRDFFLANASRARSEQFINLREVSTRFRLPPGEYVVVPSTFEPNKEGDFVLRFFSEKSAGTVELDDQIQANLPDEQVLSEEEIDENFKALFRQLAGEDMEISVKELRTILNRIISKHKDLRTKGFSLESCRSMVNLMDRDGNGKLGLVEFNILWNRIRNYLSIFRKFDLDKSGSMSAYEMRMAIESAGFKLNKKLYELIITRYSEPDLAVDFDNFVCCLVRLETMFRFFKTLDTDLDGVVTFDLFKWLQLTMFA

[2] = target: T2, Calpain-1 catalytic subunit (Sus scrofa, UniProt P35750); experiment: Inhibition of pig full length Cal1 after using SucLLVYAMC as substrate by FRET assay
T2 sequence (P35750 whole entry): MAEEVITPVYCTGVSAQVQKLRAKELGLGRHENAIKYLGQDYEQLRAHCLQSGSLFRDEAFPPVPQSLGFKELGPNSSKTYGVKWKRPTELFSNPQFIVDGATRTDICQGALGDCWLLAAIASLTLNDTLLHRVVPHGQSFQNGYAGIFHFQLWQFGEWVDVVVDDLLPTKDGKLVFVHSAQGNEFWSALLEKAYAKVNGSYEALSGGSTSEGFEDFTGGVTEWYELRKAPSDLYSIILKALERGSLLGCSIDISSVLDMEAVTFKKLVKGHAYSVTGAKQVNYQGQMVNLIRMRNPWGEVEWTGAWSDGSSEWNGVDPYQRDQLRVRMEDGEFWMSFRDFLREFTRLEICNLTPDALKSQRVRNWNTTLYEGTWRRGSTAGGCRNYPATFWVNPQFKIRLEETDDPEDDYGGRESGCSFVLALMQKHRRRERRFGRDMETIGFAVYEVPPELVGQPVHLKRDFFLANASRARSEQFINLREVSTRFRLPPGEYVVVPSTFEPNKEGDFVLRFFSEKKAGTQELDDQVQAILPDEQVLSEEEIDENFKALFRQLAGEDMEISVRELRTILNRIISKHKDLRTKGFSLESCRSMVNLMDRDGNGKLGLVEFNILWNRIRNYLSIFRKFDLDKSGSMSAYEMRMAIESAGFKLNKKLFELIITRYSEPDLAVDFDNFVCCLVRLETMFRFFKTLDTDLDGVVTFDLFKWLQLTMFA
How it was run: (§1)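 Enzyme (full-length porcine calpain 156 nM, with 1 mM CaCl2; or papain 236 pM) in 50 mM HEPES pH 7.6, 100 mM NaCl, 1 mM TCEP, 30 μM Suc-LLVY-AMC, inhibitor 0.5–50 μM; organic solvent <2 %, 30 °C. AMC release followed over time (Ex 346/Em 444 nm). Inhibition constants from varied enzyme and inhibitor concentrations; mean ± S.D. of triplicates.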

[3] = target: T3, Papain (Carica papaya, UniProt P00784); experiment: Inhibition of papain after using SucLLVYAMC as substrate by FRET assay; how it was run: as §1
T3 sequence (P00784 whole entry): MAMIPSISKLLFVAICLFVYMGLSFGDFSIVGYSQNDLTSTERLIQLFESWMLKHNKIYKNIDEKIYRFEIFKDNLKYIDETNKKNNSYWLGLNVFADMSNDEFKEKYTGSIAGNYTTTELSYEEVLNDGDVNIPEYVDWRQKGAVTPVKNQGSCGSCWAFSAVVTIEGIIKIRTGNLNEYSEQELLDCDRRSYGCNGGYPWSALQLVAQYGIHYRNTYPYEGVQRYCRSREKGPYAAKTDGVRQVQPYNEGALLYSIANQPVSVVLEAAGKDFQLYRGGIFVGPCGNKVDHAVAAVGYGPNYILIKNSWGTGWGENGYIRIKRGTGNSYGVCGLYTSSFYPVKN

[4] = target: T4, Calpain-1 catalytic subunit (Rattus norvegicus) (UniProt P97571); experiment: Binding affinity to recombinant rat […] Cal1 catalytic domain expressed in Escherichia coli BL21(DE3) assessed as modification of active site cysteine at 1 uM by LC-MS/MS analysis
T4 sequence (whole entry): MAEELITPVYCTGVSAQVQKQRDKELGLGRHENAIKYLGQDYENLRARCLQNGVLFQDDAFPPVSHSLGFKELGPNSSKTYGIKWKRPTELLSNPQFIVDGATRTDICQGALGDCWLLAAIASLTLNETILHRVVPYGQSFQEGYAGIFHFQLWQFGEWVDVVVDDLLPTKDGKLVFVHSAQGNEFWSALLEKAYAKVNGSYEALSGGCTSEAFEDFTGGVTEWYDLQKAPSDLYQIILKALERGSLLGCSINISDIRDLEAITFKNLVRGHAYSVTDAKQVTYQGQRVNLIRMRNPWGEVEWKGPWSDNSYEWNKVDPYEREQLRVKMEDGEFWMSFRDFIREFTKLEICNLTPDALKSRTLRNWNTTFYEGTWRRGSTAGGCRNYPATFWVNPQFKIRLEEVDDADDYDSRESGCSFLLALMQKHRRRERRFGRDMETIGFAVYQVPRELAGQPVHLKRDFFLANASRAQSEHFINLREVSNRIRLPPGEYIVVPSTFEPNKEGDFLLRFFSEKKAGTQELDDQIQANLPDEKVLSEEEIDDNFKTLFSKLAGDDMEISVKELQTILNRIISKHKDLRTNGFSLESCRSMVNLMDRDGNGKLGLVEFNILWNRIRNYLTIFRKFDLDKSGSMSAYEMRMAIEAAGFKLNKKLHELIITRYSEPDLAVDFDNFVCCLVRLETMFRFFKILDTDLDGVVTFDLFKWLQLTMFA

| SMILES | IC50 [1] | Ki [2] | Ki [3] | Activity [4] |
| --- | --- | --- | --- | --- |
| O=C(NCc1cn(-c2c(F)cccc2F)nn1)[C@H](Cc1cscn1)NC(=O)[C@H]1O[C@@H]1C(=O)O | > 1000 nM |  |  |  |
| CC(C)C[C@H](NC(=O)[C@H]1O[C@@H]1C(=O)O)C(=O)NCCCCNS(=O)(=O)c1ccc(F)cc1 | 150 nM |  |  |  |
| NS(=O)(=O)c1ccc(-n2cc(CNC(=O)[C@H](Cc3cscn3)NC(=O)[C@H]3O[C@@H]3C(=O)O)nn2)cc1 | > 1000 nM |  |  |  |
| O=C(NCc1cn(-c2cc(C(F)(F)F)cc(C(F)(F)F)c2)nn1)[C@H](Cc1cscn1)NC(=O)[C@H]1O[C@@H]1C(=O)O | > 1000 nM |  |  |  |
| O=C(Nc1nc(-c2ccc(F)cc2)cs1)[C@H](Cc1cscn1)NC(=O)[C@H]1O[C@@H]1C(=O)O | 100 nM | 2590 nM | 5310 nM |  |
| CC(C)C[C@H](NC(=O)[C@H]1O[C@@H]1C(=O)O)C(=O)NCCCCNC(=O)CCCCC1CCSS1 (stereo partly specified) | 100 nM |  |  |  |
| CC(C)C[C@H](NC(=O)[C@H]1O[C@@H]1C(=O)O)C(=O)Nc1nc(-c2ccc(F)cc2)cs1 |  |  | 1620 nM | Dose-dependent effect |
| CC(C)C[C@H](NC(=O)[C@H]1O[C@@H]1C(=O)O)C(=O)NCCCCNC(=O)CCCC[C@@H]1SC[C@@H]2NC(=O)N[C@@H]21 | 100 nM |  |  |  |
| CC(C)C[C@H](NC(=O)[C@H]1O[C@@H]1C(=O)O)C(=O)NCCCCN=C(N)N [E-64] | 100 nM | 3960 nM | 5080 nM | Dose-dependent effect |
| Cc1cc(C)c(-n2cc(CNC(=O)[C@H](Cc3cscn3)NC(=O)[C@H]3O[C@@H]3C(=O)O)nn2)c(C)c1 | > 1000 nM |  |  |  |
